T cruzi repl – inhibitors of intracellular T. cruzi growth, primary screen, luminescence, NIH3T3 host cells; inhibition, % (test concentration not listed); hit rate 1.4% among 300,000; AID 1885, 2009; T. cruzi beta-gal in NIH3T3, 90 h;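 active = mean inhibition across valid replicates above about 55%, limit read from the data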;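 note: signal also drops with host cell toxicity which is not excluded here; 0% = plate median of DMSO wells and 100% = zero luminescence signal; higher percent means less beta-gal luminescence so fewer parasites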
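System – NIH/3T3 host cells with β-galactosidase reporter T. cruzi · Doses – single 50 nL compound addition per well in DMSO · Reagent – 5000 T. cruzi trypomastigotes/well · Medium – Low-serum DMEM with 2% FBS · Timing – ≥90 h infection period, 3 h prior cell attachment · Evaluation – parasite load inhibition, % · Technique – GalScreen luminescence, 60 min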
CHT allo act – CHT positive allosteric modulators, primary screen, cell-based, membrane potential dye, choline EC20. High affinity choline transporter 1 (Homo sapiens), Q9GZV3. CHT-expressing cells; active compounds read high; LV-AA mutant CHT in HEK293 cells. B-score at 10 µM. hit rate 0.49% among 310,000. AID 488977, 2010;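 active = initial fluorescence not abnormally high and integrated response B-score, plate-corrected, over 3 SD above library mean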
Target sequence (Q9GZV3 whole entry, looked up): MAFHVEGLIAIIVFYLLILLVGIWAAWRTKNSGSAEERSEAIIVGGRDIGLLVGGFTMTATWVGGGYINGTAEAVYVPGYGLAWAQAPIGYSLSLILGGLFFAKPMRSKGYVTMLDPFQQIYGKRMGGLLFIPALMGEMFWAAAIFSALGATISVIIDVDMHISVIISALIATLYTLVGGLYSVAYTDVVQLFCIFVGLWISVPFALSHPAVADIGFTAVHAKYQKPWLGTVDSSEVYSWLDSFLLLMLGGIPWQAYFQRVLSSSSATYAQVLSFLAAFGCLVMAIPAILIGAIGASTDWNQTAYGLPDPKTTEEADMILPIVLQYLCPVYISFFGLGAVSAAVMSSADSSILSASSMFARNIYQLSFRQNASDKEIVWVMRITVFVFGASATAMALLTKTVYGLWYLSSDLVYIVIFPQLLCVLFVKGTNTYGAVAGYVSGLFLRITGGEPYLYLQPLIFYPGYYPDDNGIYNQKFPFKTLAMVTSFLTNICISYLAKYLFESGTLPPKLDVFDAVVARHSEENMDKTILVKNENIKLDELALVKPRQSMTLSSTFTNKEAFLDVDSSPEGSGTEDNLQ
CHT inh – inhibitors of human choline transporter CHT; High affinity choline transporter 1 (Homo sapiens), Q9GZV3; CHT-expressing cells, membrane potential dye, choline response; active compounds read low; B-score at 10 µM; hit rate 0.86% among 310,000; AID 488975, 2010;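 active = B-score over 3 SD under the library average, and starting fluorescence ratio not unusually high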;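 note: choline stimulus applied at its EC90 after an EC20 pre-addition; B-score computed on integrated fluorescence ratio after choline addition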
PolyA inhibitor – polyadenylation inhibitors in yeast reporter cells, primary screen, luminescence, S. cerevisiae. S. cerevisiae SKY197-pL101 polyadenylation reporter, beta-gal luminescence; efflux-impaired pdr1/pdr3 knockout yeast; score 100 = 6 SD above DMSO. AID 1875, 2009. activity score, % at 12 µM. hit rate 0.02% among 300,000;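 active = lowest replicate activity score at least 50, where 100 means six control SD above control mean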;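 note: yeast exposed to compound for 9 h at 30 °C; higher score means more reporter readthrough which indicates perturbed polyadenylation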
The depositor's hits bear a star; i = inactive; ? = inconclusive; . = no result given. Only some compounds are listed: those with a hit (about 2.6% of all), similar ones and a draw of the others.

SMILES	T cruzi repl	CHT allo act	CHT inh	PolyA inhibitor
CC(=O)N(CCCN(C)C)CCC(C)CCC=C(C)C (stereo not given)	65*	i	i	-5
CC(C)CC(Nc1ncnc2scc(-c3ccccc3)c12)C(=O)O (stereo not given)	-5	i	i	60*
CCOC(=O)N1CCN(C2=Nc3cccc4cccc2c34)CC1	2	i	-7.1*	-12
CN(c1cccc(NC(=O)CN(c2ccc(C34CC5CC(CC(C5)C3)C4)cc2)S(C)(=O)=O)c1)S(C)(=O)=O	65*	i	i	-21
NC(=S)N/N=C/c1ccccc1OCc1cccc(Cl)c1	62*	i	i	-23
CCN(CC)CCNC(=O)C1(O)c2cc(Br)ccc2NC(=O)N1c1ccccc1 (stereo not given)	1	i	i	-5
CCOC(=O)c1cnc(SC)nc1Oc1cccc(NS(=O)(=O)c2ccccc2)c1	56*	i	i	10
COc1ccc(-c2csc(NC(=O)c3ccc(C(C)(C)C)cc3)c2C(=O)O)cc1	33	i	i	-14
CCNS(=O)(=O)c1ccc(CCC(=O)Nc2ccc3c(c2)OCCO3)cc1	6	i	i	17
Cc1cc(C)c2sc(N(CCCN(C)C)C(=O)c3ccc(S(=O)(=O)N4CCCc5ccccc54)cc3)nc2c1	60*	i	i	9
Cc1ccc(-n2ncc(C(=O)Nc3cc(Cl)cc(Cl)c3)c2C2CCNCC2)cc1C	55*	.	.	-2
CCOC(=O)c1c(NC(=O)CSc2nnc(-c3cccc(C)c3)n2CC)sc(C(C)=O)c1C	21	i	i	-17
COc1ccc(C(=O)CCC(=O)N2CCN(c3ccc(C)cc3)C(C)C2)cc1 (stereo not given)	-1	i	i	6
O=C(CCN1C(=O)C2C3CC(C(Br)C3Br)C2C1=O)OCC(=O)c1cccc([N+](=O)[O-])c1 (stereo not given)	-1	i	i	-2
CN1CCN(/N=C/c2ccc(-c3ccc([N+](=O)[O-])cc3Cl)o2)CC1	59*	i	i	-9
O=C(Cn1c(=O)n(Cc2ccco2)c(=O)c2c3c(sc21)CCCCC3)c1ccccc1	-2	i	i	-2
O=C(Nc1ccc(Oc2cccnc2)cc1)C1CCN(Cc2ccccc2F)CC1	23	.	.	8
COc1ccc(-c2nn(-c3ccccc3)cc2CNCCN2CCOC2=O)c(F)c1	-22	i	i	27
Cc1cc(C)c2c(N)c(C(=O)c3ccc(Cl)c(Cl)c3)sc2n1	101*	i	i	6
COc1cc(/C=N/N=C(N)N)ccc1OCc1ccccc1Cl	55*	i	i	-8
COc1ccc2cc3cc(C(=O)NCCN4CCN(Cc5ccccc5)CC4)oc3nc2c1	64*	i	i	-1
COc1cc2ccccc2cc1C(=O)Nc1ccccc1Cl	3	i	i	-32
CC(NC(=O)Cn1cccc1C(=O)c1ccccc1)c1ccccc1 (stereo not given)	-11	i	i	-2
CCOC(=O)C1CCN(C(=O)c2cc(COc3ccc(OC)c4ccccc34)on2)CC1	11	i	i	-8
CC1CCN(C(=O)CCc2ccc(S(=O)(=O)NC(C)C)cc2)CC1	7	i	i	-1
SMILES	T cruzi repl	CHT allo act	CHT inh	PolyA inhibitor
CC(=O)CC1OC(=O)C(Br)=C1NCc1ccccc1 (stereo not given)	59*	i	i	13
Cc1cc(C)cc(OCC(=O)N/N=C/c2ccc([N+](=O)[O-])o2)c1	60*	i	i	-8
Cc1nc(NCCc2ccccc2)c2oc3ccccc3c2n1	-14	6.3*	i	-40
Cc1c(C#N)c(N=CN(C)C)c(C(=O)c2ccc(Br)cc2)n1-c1ccc(Cl)cc1	57*	i	i	6
CCCCC(=O)NC(c1ccccc1OC)c1ccc2cccnc2c1O (stereo not given)	57*	i	i	-10
CC1(C)CC(NC(=O)COc2ccc3ccc(=O)oc3c2)CC(C)(C)N1	-7	i	i	16
CCc1nn(CCCC(=O)N2CCN(c3cccc(C)c3C)CC2)c(=O)c2cc3occc3n12	5	i	i	14
Cc1cc(C=O)c(O)cc1O	1	i	i	-2
CC(C)N1CCc2c(sc(NC(=O)c3cc4cc([N+](=O)[O-])ccc4s3)c2C(N)=O)C1	-1	.	.	-4
COc1cc(NC(=O)CCN2CCN(C/C=C/c3ccccc3)CC2)cc(OC)c1	58*	i	i	2
CC(C)COc1ccc(-c2nn(-c3ccccc3)cc2C(=O)Nc2nccs2)cc1	64*	i	i	4
CCOC(=O)c1c(C)nc2sc3c(=O)n(-c4ccc(C(C)=O)cc4)nnc3c2c1-c1ccc(OC)cc1	31	i	i	23
CN(CC(=O)Nc1c(Cl)cccc1Cl)C(=O)C1CSC2(C)CCC(=O)N12 (stereo not given)	-12	i	i	-18
CC(=O)Nc1ccc(OS(=O)(=O)c2ccc([N+](=O)[O-])cc2)cc1	71*	i	i	-10
O=C(N/N=C\C=C\c1ccc([N+](=O)[O-])o1)c1cccs1	78*	i	i	-17
COc1cnc(-c2ccccn2)nc1Sc1ccccc1Cl	60*	i	i	-57
CCC(=O)NC(=S)Nc1ccc(NC(=S)NC(=O)c2ccc(C)cc2)cc1	-14	i	i	-21
CN1CCN(S(=O)(=O)c2ccc(-c3noc(C4CCN(S(C)(=O)=O)CC4)n3)cc2)CC1	8	i	i	-5
CCC(C(=O)O)n1nnc(-c2ccc(OCc3ccccc3)c(OC)c2)n1 (stereo not given)	3	i	i	3
O=C(OC(C(=O)NC1CCCCC1)c1ccccc1F)c1ccco1 (stereo not given)	-2	i	i	4
C=CCN(C(=O)CSc1nc2c(sc3ccccc32)c(=O)n1CCN(CC)CC)c1ccccc1	82*	i	i	-18
CCCCSCCCNC(=O)CCCN1C(=O)c2ccccc2Sc2ncccc21	-2	i	i	4
O=C(NCc1cn(-c2ccccc2)nc1-c1ccc(F)cc1)c1cccc([N+](=O)[O-])c1	61*	i	i	10
Cc1ccc(C(=O)N/N=C\c2ccc([N+](=O)[O-])o2)cn1	58*	i	i	1
O=C(Nc1ccccc1C(=O)NCCCN1CCOCC1)c1ccc(F)cc1F	-1	i	i	4
Cc1ccc(NCc2ccc(C)s2)cc1	71*	i	i	-16
CN(C)CCN(C(=O)c1ccc2c(c1)OCCO2)c1nc2ccc(Cl)cc2s1	57*	i	i	?

Screening results as filed in PubChem BioAssay.
